Source: ChEMBL document CHEMBL4033777, “Next-Generation Hypoxic Cell Radiosensitizers: Nitroimidazole Alkylsulfonamides” (J Med Chem, 2018)
≈ marks a conversion by molar mass, not a printed value.

Columns and labels:
HCT-116 [1] = assay: Cytotoxicity against human HCT116 cells at anoxic IC50 incubated for 1 hr at 21 degC by clonogenic survival assay; conditions: hct-116, 1 h
HCT-116 [2] = assay: Hypoxia radiosensitization activity in human HCT116 cells assessed as sensitizer enhancement ratio by measuring ratio of radiation dose for 1% survival in absence to presence of compound at 0.81 mM preincubated for 1 hr followed by irradiation measured after 10 days by methylene blue staining-based cell counting method; format: functional
HCT-116 [3] = assay: Hypoxia radiosensitization activity in human HCT116 cells assessed as survival ratio by measuring ratio of cell survival with 15 Gy radiation in absence to presence of compound at anoxic IC50 preincubated for 1 hr followed by 15 Gy irradiation measured after 10 days by methylene blue staining-based cell counting method; format: functional
Outline: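 Anoxic HCT116 cells were seeded at 10^5/well and treated at the anoxic IC50 concentration for 1 h at room temperature. They were irradiated with 15 Gy (60Co, ~2 Gy/min) in a sealed steel box, then plated clonogenically. Colonies of >50 cells were counted […]. SR15 = survival with radiation / survival with drug + radiation.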

HCT-116 [4] = assay: Cytotoxicity against human HCT116 cells incubated for 4 hrs under anaerobic condition measured after 5 days by sulforhodamine B assay; format: functional, cell-based
Outline: (§1)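 STR-authenticated, mycoplasma-free HCT116 cells in αMEM + 5% FCS were seeded at 700 cells/well and allowed 2 h to attach. Drug was added from DMSO stocks (<1% DMSO) in serial 3-fold dilutions for 4 h, oxic or anoxic (Pd-catalyst anaerobic chamber, medium pre-equilibrated ≥3 days). After washing, cells regrew for 5 days before SRB staining and IC50 determination.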

[5] = Electrophilicity of the compound in pH 7 phosphate buffer assessed as one-electron reduction potential
Outline: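 The one-electron reduction potential was set by pulse radiolysis equilibria at pH 7.0 (2.5 mM phosphate), established within 20 µs against benzylviologen, methylviologen or triquat. ΔE came from equilibrium constants via the Nernst equation, at three concentration ratios and 22 ± 2 °C.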

HCT-116 [6] = assay: Hypoxic cytotoxicity ratio of IC50 for human HCT116 cells under oxic condition to IC50 for human HCT116 cells under anoxic condition
Outline: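 HCT116 cells, 700 per well and attached 2 h, got a 4 h exposure to 3-fold serial dilutions (<1% DMSO) under air or in a Pd-catalyst anaerobic chamber with pre-equilibrated medium. Cells were washed, regrown 5 days, and stained with sulforhodamine B to give IC50. HCR = oxic IC50 / anoxic IC50.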

[7] = Solubility of the compound in alphaMEM containing 5% FCS and 1% DMSO by HPLC analysis; format: physicochemical
Outline: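 Saturated drug solutions were incubated at 37 °C in αMEM with 5% FCS and 1% DMSO. Dissolved drug was quantified by HPLC.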

HCT-116 [8] = assay: Hypoxia radiosensitization activity in human HCT116 cells assessed as sensitizer enhancement ratio by measuring ratio of radiation dose for 1% survival in absence to presence of compound at 0.81 mM preincubated for 1 hr followed by irradiation measured after 10 days by methylene blue staining-based cell counting method relative to misonidazole; format: functional
HCT-116 [9] = assay: Hypoxia radiosensitization activity in human HCT116 cells assessed as survival ratio by measuring ratio of cell survival with radiation in absence to presence of compound at 0.81 mM preincubated for 1 hr followed by 6 to 29 Gy irradiation measured after 10 days by methylene blue staining-based cell counting method relative to misonidazole; format: functional
HCT-116 [10] = assay: Hypoxia radiosensitization activity in human HCT116 cells assessed as survival ratio by measuring ratio of cell survival with radiation in absence to presence of compound at 0.81 mM preincubated for 1 hr followed by 6 to 29 Gy irradiation measured after 10 days by methylene blue staining-based cell counting method; format: functional
HCT-116 [11] = assay: Cytotoxicity against human HCT116 cells incubated for 4 hrs under aerobic condition measured after 5 days by sulforhodamine B assay; format: cell-based
Outline: as §1

[12] = Tmax in tumor of NIH-III mouse xenografted with human HCT116 cells at 2.20 mmol/kg, iv administered as single dose by HPLC analysis; format: ADME, organism-based, Neoplasm; conditions: 2.2 mmol/kg
Outline: (§2)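 Female NIH-III mice bearing subcutaneous HCT116 tumors (10^6 cells; ~300 mm3) got a single i.v. dose at the MAD or 75% of the MTD. Vehicle was saline with 1% DMSO, or saline with 2 equivalents of NaHCO3 for the phosphates. Plasma and tumor were sampled at multiple times by cardiac puncture and excision, drug was measured by HPLC, and Tmax came from noncompartmental analysis.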

[13] = Tmax in plasma of NIH-III mouse xenografted with human HCT116 cells at 2.20 mmol/kg, iv administered as single dose by HPLC analysis; format: ADME, organism-based; conditions: 2.2 mmol/kg
Outline: as §2

HCT-116 [14] = assay: Hypoxia radiosensitization activity in human HCT116 cells assessed as sensitizer enhancement ratio by measuring ratio of radiation dose for 1% survival in absence to presence of compound at 1 mM […] measured after 10 days by methylene blue staining-based cell counting method; format: functional
Mus musculus [15] = assay: Drug level in NIH-III mouse assessed as maximum achievable dose at 10 ml/kg, iv; format: ADME; conditions: in vivo
Outline: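 Non-tumor-bearing female NIH-III mice (~20 g) received freshly prepared solutions i.v. at 10 mL/kg in 0.9% saline with 1% DMSO, or saline with 2 molar equivalents NaHCO3 for phosphate prodrugs. MAD was the maximum dose that dissolved in the injection volume.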

HCT-116 [16] = assay: Hypoxia radiosensitization activity in human HCT116 cells assessed as sensitizer enhancement ratio by measuring ratio of radiation dose for 1% survival in absence to presence of compound at 1 mM preincubated for 1 hr followed by irradiation measured after 10 days by methylene blue staining-based cell counting method relative to misonidazole; format: functional
HCT-116 [17] = assay: Hypoxia radiosensitization activity in human HCT116 cells assessed as survival ratio by measuring ratio of cell survival with radiation in absence to presence of compound at 1 mM preincubated for 1 hr followed by 6 to 29 Gy irradiation measured after 10 days by methylene blue staining-based cell counting method relative to misonidazole; format: functional
[18] = Cmax in tumor of NIH-III mouse xenografted with human HCT116 cells at 2.20 mmol/kg, iv administered as single dose by HPLC analysis; format: ADME, organism-based, Neoplasm; set-up: dose 2.2 mmol/kg, route intravenous; conditions: in vivo
Outline: (§3)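 Female NIH-III mice bearing subcutaneous HCT116 xenografts (10^6 cells inoculated). At ca. 300 mm3 tumor size, a single i.v. dose was given at the MAD or 75% of the MTD. Vehicle was 0.9% saline with 1% DMSO, or saline with 2 molar equivalents NaHCO3 for phosphate prodrugs. Plasma and tumor were sampled at multiple times by cardiac puncture and excision, assayed by HPLC, and analysed noncompartmentally.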

Mus musculus [19] = assay: Toxicity in NIH-III mouse xenografted with human HCT116 cells assessed as change in body weight with 12.5 Gy radiation at 2.20 mmol/kg, iv administered as single dose; conditions: in vivo
HCT-116 [20] = assay: In vivo hypoxia radiosensitization activity in human HCT116 cells xenografted in NIH-III mouse assessed as survival ratio by measuring ratio of cell survival with 12.5 Gy radiation in absence to presence of compound at 2.20 mmol/kg, iv pretreated as single dose for 10 mins followed by irradiation measured after 18 hrs by excision assay; format: functional
HCT-116 [21] = assay: Hypoxia radiosensitization activity in human HCT116 cells assessed as survival ratio by measuring ratio of cell survival with radiation in absence to presence of compound at 1 mM preincubated for 1 hr followed by 6 to 29 Gy irradiation measured after 10 days by methylene blue staining-based cell counting method; format: functional
Plasma = assay: Cmax in plasma of NIH-III mouse xenografted with human HCT116 cells at 2.20 mmol/kg, iv administered as single dose by HPLC analysis; format: ADME, organism-based; set-up: dose 2.2 mmol/kg, route intravenous; conditions: in vivo
Outline: as §3

HCT-116 [22] = assay: Hypoxia radiosensitization activity in human HCT116 cells assessed as survival ratio by measuring ratio of cell survival with radiation in absence to presence of compound at 0.68 mM preincubated for 1 hr followed by 6 to 29 Gy irradiation measured after 10 days by methylene blue staining-based cell counting method; format: functional
HCT-116 [23] = assay: Hypoxia radiosensitization activity in human HCT116 cells assessed as sensitizer enhancement ratio by measuring ratio of radiation dose for 1% survival in absence to presence of compound at 0.68 mM preincubated for 1 hr followed by irradiation measured after 10 days by methylene blue staining-based cell counting method relative to misonidazole; format: functional
HCT-116 [24] = assay: Hypoxia radiosensitization activity in human HCT116 cells assessed as survival ratio by measuring ratio of cell survival with radiation in absence to presence of compound at 0.68 mM preincubated for 1 hr followed by 6 to 29 Gy irradiation measured after 10 days by methylene blue staining-based cell counting method relative to misonidazole; format: functional
HCT-116 [25] = assay: Hypoxia radiosensitization activity in human HCT116 cells assessed as sensitizer enhancement ratio by measuring ratio of radiation dose for 1% survival in absence to presence of compound at 0.68 mM preincubated for 1 hr followed by irradiation measured after 10 days by methylene blue staining-based cell counting method; format: functional
HCT-116 [26] = assay: Hypoxia radiosensitization activity in human HCT116 cells assessed as sensitizer enhancement ratio by measuring ratio of radiation dose for 1% survival in absence to presence of compound at 0.08 mM preincubated for 1 hr followed by irradiation measured after 10 days by methylene blue staining-based cell counting method relative to misonidazole; format: functional
HCT-116 [27] = assay: Hypoxia radiosensitization activity in human HCT116 cells assessed as survival ratio by measuring ratio of cell survival with radiation in absence to presence of compound at 0.08 mM preincubated for 1 hr followed by 6 to 29 Gy irradiation measured after 10 days by methylene blue staining-based cell counting method; format: functional
HCT-116 [28] = assay: Hypoxia radiosensitization activity in human HCT116 cells assessed as survival ratio by measuring ratio of cell survival with radiation in absence to presence of compound at 0.08 mM preincubated for 1 hr followed by 6 to 29 Gy irradiation measured after 10 days by methylene blue staining-based cell counting method relative to misonidazole; format: functional
HCT-116 [29] = assay: Hypoxia radiosensitization activity in human HCT116 cells assessed as sensitizer enhancement ratio by measuring ratio of radiation dose for 1% survival in absence to presence of compound at 0.08 mM preincubated for 1 hr followed by irradiation measured after 10 days by methylene blue staining-based cell counting method; format: functional
HCT-116 [30] = assay: Hypoxia radiosensitization activity in human HCT116 cells assessed as survival ratio by measuring ratio of cell survival with radiation in absence to presence of compound at 2.1 mM preincubated for 1 hr followed by 6 to 29 Gy irradiation measured after 10 days by methylene blue staining-based cell counting method; format: functional
HCT-116 [31] = assay: Hypoxia radiosensitization activity in human HCT116 cells assessed as sensitizer enhancement ratio by measuring ratio of radiation dose for 1% survival in absence to presence of compound at 2.1 mM preincubated for 1 hr followed by irradiation measured after 10 days by methylene blue staining-based cell counting method relative to misonidazole; format: functional
HCT-116 [32] = assay: Hypoxia radiosensitization activity in human HCT116 cells assessed as sensitizer enhancement ratio by measuring ratio of radiation dose for 1% survival in absence to presence of compound at 2.1 mM preincubated for 1 hr followed by irradiation measured after 10 days by methylene blue staining-based cell counting method; format: functional

solubility [7]	Compound	Activity (HCT-116 [1])	Ratio (HCT-116 [3])	IC50 (HCT-116 [4])	Activity [5]	Ratio IC50 (HCT-116 [6])	IC50 (HCT-116 [11])	Ratio (HCT-116 [22])	fold change (FC) (HCT-116 [23])	fold change (FC) (HCT-116 [24])	Ratio (HCT-116 [25])	other results
75.3 mM (≈ 19.9 mg/mL)	O=[N+]([O-])c1nccn1CCS(=O)(=O)NCCO	Non-Toxic	12	800 µM	-391 mV	8	380 to 4800 µM	–	–	–	–	Ratio (HCT-116 [2]): 1.27; fold change (FC) (HCT-116 [8]): 0.92; fold change (FC) (HCT-116 [9]): 0.54; Ratio (HCT-116 [10]): 4.2
450 mM (≈ 144 mg/mL)	O=[N+]([O-])c1nccn1CS(=O)(=O)NCCN1CCOCC1	Non-Toxic	10.5	80 µM	–	50	380 to 4800 µM	–	–	–	–	fold change (FC) (HCT-116 [26]): 0.89; Ratio (HCT-116 [27]): 3.9; fold change (FC) (HCT-116 [28]): 0.51; Ratio (HCT-116 [29]): 1.28

Continued, compound first:

Compound	solubility [7]	Activity (HCT-116 [1])	Ratio (HCT-116 [3])	IC50 (HCT-116 [4])	Activity [5]	Ratio IC50 (HCT-116 [6])	IC50 (HCT-116 [11])	Ratio (HCT-116 [22])	fold change (FC) (HCT-116 [23])	fold change (FC) (HCT-116 [24])	Ratio (HCT-116 [25])	other results
O=C(Cn1ccnc1[N+](=O)[O-])NCCO [ETANIDAZOLE]	> 200 mM	Non-Toxic	7	1000 µM	-388 mV	19	–	–	–	–	–	Tmax [12]: 5 min; Tmax [13]: 5 min; Ratio (HCT-116 [14]): 1.339; Drug uptake (Mus musculus [15]): 2.2 mmol/kg; fold change (FC) (HCT-116 [16]): 0.95; fold change (FC) (HCT-116 [17]): 0.75; Cmax [18]: 800 µM; Activity (Mus musculus [19]): Non-Toxic; Ratio (HCT-116 [20]): 8; Ratio (HCT-116 [21]): 4.6; Cmax (Plasma): 3640 µM
Cc1ncc([N+](=O)[O-])n1CCS(=O)(=O)NCCO	> 49.3 mM	Non-Toxic	3.4	400 µM	–	1.3	–	1.616	0.82	0.36	1.176	–
O=[N+]([O-])c1cncn1CS(=O)(=O)NCCN1CCOCC1	–	Non-Toxic	60	2100 µM	–	1.4	–	–	–	–	–	Ratio (HCT-116 [30]): 8.2; fold change (FC) (HCT-116 [31]): 1.01; Ratio (HCT-116 [32]): 1.43
Cc1ncc([N+](=O)[O-])n1CCS(=O)(=O)N1CCC(N(C)C)CC1	46.5 mM (≈ 16.1 mg/mL)	Non-Toxic	12	700 µM	–	2.9	–	25	1.15	2.3	1.67	–
